In brackets after ≈: the same amount, converted by molar mass. Activity calls are given as the source filed them. No cut-off for these calls is given here.
How the values were obtained:
[1] = biological target: T1, Peroxisome proliferator-activated receptor gamma (Homo sapiens) (UniProt P37231); assay: Modulation of full-length human pSG5-fused PPARgamma expressed in MG-63 cells co-expressing pGV-P2-PPRE after 24 hrs by luciferase reporter gene based transactivation assay relative to 5-(4-{[6-(4-hydroxy-3,5-dimethylphenoxy)-1-methyl-1H-benzimidazol- 2-yl]methoxy}benzyl)-1,3-thiazolidine-2,4-dione; assay type: cell-based
T1 sequence (whole entry): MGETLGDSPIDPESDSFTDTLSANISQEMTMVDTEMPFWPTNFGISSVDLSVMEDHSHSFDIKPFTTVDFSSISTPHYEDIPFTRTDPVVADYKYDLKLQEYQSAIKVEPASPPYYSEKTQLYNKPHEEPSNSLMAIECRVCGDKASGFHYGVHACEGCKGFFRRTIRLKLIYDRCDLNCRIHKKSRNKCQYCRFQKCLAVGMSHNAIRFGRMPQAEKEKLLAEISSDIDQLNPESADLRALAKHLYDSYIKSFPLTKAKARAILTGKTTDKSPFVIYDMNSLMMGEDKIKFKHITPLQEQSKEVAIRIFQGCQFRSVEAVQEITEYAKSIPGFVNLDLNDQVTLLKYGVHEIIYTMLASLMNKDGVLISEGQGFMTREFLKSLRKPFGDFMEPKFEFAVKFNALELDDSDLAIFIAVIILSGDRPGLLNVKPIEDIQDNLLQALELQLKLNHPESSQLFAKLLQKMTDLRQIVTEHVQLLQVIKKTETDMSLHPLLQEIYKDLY
Outline: (§1)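 MG-63 cells transiently co-transfected (Lipofectamine, 4 h, serum- and antibiotic-free) with pSG5-hPPARγ and pGV-P2-PPRE luciferase reporter, replated at 40,000 cells/well. After 24 h and medium change, exposed to graded compound concentrations for 20 h. Luciferase luminescence read as the output.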

[2] = biological target: T2, Peroxisome proliferator-activated receptor gamma (Homo sapiens, UniProt P37231); assay: Modulation of full-length human pSG5-fused PPARgamma expressed in MG-63 cells co-expressing pGV-P2-PPRE after 24 hrs by luciferase reporter gene based transactivation assay; assay type: cell-based; outline: as §1
T2 sequence (P37231 whole entry): T1 sequence (whole entry)

Rattus norvegicus [3] = assay: Antidiabetic activity in Zucker diabetic fatty rat assessed as reduction of non-fasting plasma glucose level at >1 mg/kg, po qd for 12 days; assay type: functional
Outline: (§2)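 Female ZDF rats, 5 weeks old on arrival, acclimatised over 1 week on MR-DBT chow with 10% lard. Randomised on Day -1 by BW, PG, insulin and blood indices. Once-daily oral gavage in 0.5% methylcellulose at 0.01–100 mg/kg for 12 days, n = 5. BW recorded daily. Tail-vein plasma taken Day 12 for glucose, TG, FFA and insulin kits. Dunnett vs vehicle.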

Rattus norvegicus [4] = assay: Toxicity in po dosed Wistar-Imamichi rat assessed as increase heart weight administered qd for 14 days; assay type: organism-based; conditions: in vivo, 336 h
Outline: (§3)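 Female Wistar–Imamichi rats (7 weeks old, acclimatized >1 week on FR2 chow), randomized by BW; n = 5/group. Oral gavage once daily in 0.5% methylcellulose, 100 mg/kg or 30–300 mg/kg, Days 0–13. BW recorded daily. On Day 14, heart weighed after Evans blue dosing and aortic blood draw under ether. Dunnett's or unpaired two-tailed t-test vs vehicle.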

Rattus norvegicus [5] = assay: Antidiabetic activity in po dosed Zucker diabetic fatty rat assessed as improvement in plasma lipids profiles administered qd for 12 days; assay type: functional, organism-based; outline: as §2
Rattus norvegicus [6] = assay: Toxicity in Wistar-Imamichi rat assessed as increase in body weight at 300 mg/kg, po qd for 14 days; assay type: organism-based; design: dose 300 mg/kg, route oral; conditions: in vivo, 336 h; outline: as §3
Rattus norvegicus [7] = assay: Antidiabetic activity in Zucker diabetic fatty rat assessed as reduction of triglyceride level at 1 to 100 mg/kg, po qd for 12 days; assay type: functional, organism-based
Outline: (§4)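 Female ZDF rats (5 weeks old on arrival, acclimatized >1 week on MR-DBT diet with 10% lard) randomized on Day -1 by BW, plasma glucose, insulin, Hct, Hb, RBC, MCV; n = 5/group. Oral gavage once daily in 0.5% methylcellulose, 0.01–100 mg/kg, Days 0–11. BW recorded daily; tail-vein plasma on Day 12 for glucose, TG, insulin, FFA; Dunnett's test vs vehicle.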

Rattus norvegicus [8] = assay: Toxicity in Zucker diabetic fatty rat assessed as increase in body weight at 0.1 mg/kg, po qd for 12 days; assay type: organism-based; design: dose 0.1 mg/kg, route oral; conditions: in vivo, 288 h; outline: as §4
Rattus norvegicus [9] = assay: Antidiabetic activity in Zucker diabetic fatty rat assessed as reduction of free fatty acids level at >1 mg/kg, po qd for 12 days; assay type: functional, organism-based; outline: as §2
[10] = Solubility of the compound in JP2 at pH 6.8; assay type: physicochemical; conditions: JP2, pH 6.8
Outline: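 Solubility was measured in JP2 medium at pH 6.8.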

[11] = biological target: T2, Peroxisome proliferator-activated receptor gamma; assay: Modulation of human GAL4-fused PPARgamma LBD expressed in COS7 cells co-expressing pG5luc by luciferase reporter gene based transactivation assay; assay type: cell-based, COS-7
Outline: (§5)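 COS7 cells in DMEM with 10% FBS were transfected with pM-hPPARγ, pM-PPARα or pM-PPARδ (GAL4-LBD) plus pG5luc using Lipofectamine 2000, then reseeded and held about 24 h. Serial dilutions were added, with 0.1% DMSO as control, for about 24 h more. Read-out was luciferase luminescence. Mean ± S.E.M., n = 3.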

Rattus norvegicus [12] = assay: Toxicity in Zucker diabetic fatty rat assessed as increase in body weight at >1 mg/kg, po qd for 12 days; assay type: organism-based; conditions: in vivo, 288 h; outline: as §2
[13] = Terminal half life in Fischer rat at 10 mg/kg, iv; assay type: ADME, organism-based; design: dose 10 mg/kg, route intravenous; conditions: in vivo, read-out: beta t1/2 (converted)
Outline: (§6)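 Male Fischer rats, fasted overnight, received the potassium salt at 10 mg/kg (5 mg/mL, 2 mL/kg). Vehicle was 20% HCO-60 in saline orally or 5% HCO-60 intravenously. Jugular-vein blood was taken and plasma drug measured by LC-MS/MS. Non-compartmental PK analysis; oral n = 4.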

Rattus norvegicus [14] = assay: Toxicity in Wistar-Imamichi rat assessed as increase heart weight at 100 mg/kg, po qd for 14 days; assay type: organism-based; design: dose 100 mg/kg, route oral; conditions: in vivo, 336 h
Outline: (§7)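 Female Wistar–Imamichi rats, 7 weeks old on arrival, randomised by BW. Once-daily oral gavage in 0.5% methylcellulose for 14 days, n = 5, BW recorded daily. On Day 14, 0.05% Evans blue was given i.v. (0.1 mL/100 g) and aortic blood drawn at 10 min. Heart weighed. Plasma TCA-deproteinised, sonicated, A620 read, and plasma volume computed from an EB calibration curve.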

Rattus norvegicus [15] = assay: Toxicity in Wistar-Imamichi rat assessed as increase in body weight at 30 to 100 mg/kg, po qd for 14 days; assay type: organism-based; design: dose 30-100 mg/kg, route oral; conditions: in vivo, 336 h; outline: as §7
[16] = Total clearance in Fischer rat at 10 mg/kg, iv; assay type: ADME, organism-based; design: dose 10 mg/kg, route intravenous; conditions: in vivo; outline: as §6
Rattus norvegicus [17] = assay: Toxicity in Wistar-Imamichi rat assessed as increase plasma volume at 100 mg/kg, po qd for 14 days; assay type: organism-based; design: dose 100 mg/kg, route oral; conditions: in vivo, 336 h; outline: as §7
[18] = Oral bioavailability in Fischer rat at 10 mg/kg; assay type: ADME, organism-based; conditions: in vivo; outline: as §6
Rattus norvegicus [19] = assay: Antidiabetic activity in Zucker diabetic fatty rat assessed as reduction of triglyceride level at 100 mg/kg, po qd for 12 days; assay type: functional, organism-based; design: dose 100 mg/kg; outline: as §2
[20] = biological target: T1, Peroxisome proliferator-activated receptor gamma (Homo sapiens); assay: Modulation of human GAL4-fused PPARgamma LBD expressed in COS7 cells co-expressing pG5luc by luciferase reporter gene based transactivation assay relative to control; assay type: cell-based; conditions: COS-7; outline: as §5
[21] = biological target: T3, Peroxisome proliferator-activated receptor alpha (Homo sapiens) (UniProt Q07869); assay: Modulation of human GAL4-fused PPARalpha LBD expressed in COS7 cells co-expressing pG5luc at 10 uM by luciferase reporter gene based transactivation assay; assay type: cell-based; conditions: COS-7; outline: as §5
T3 sequence (whole entry): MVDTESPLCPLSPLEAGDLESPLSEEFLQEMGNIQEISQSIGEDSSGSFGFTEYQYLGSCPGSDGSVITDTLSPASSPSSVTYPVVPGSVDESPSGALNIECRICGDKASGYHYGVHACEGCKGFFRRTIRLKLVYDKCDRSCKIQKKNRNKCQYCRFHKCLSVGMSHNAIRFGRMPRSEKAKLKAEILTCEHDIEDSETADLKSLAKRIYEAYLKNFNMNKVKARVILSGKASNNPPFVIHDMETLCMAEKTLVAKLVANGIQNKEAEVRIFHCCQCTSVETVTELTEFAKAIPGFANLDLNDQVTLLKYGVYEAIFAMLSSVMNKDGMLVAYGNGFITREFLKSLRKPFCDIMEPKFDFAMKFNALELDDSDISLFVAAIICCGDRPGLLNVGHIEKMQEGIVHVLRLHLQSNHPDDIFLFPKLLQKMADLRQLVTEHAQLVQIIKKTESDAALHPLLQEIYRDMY

[22] = biological target: T4, Peroxisome proliferator-activated receptor delta (Homo sapiens) (UniProt Q03181); assay: Modulation of human GAL4-fused PPARdelta LBD expressed in COS7 cells co-expressing pG5luc at 10 uM by luciferase reporter gene based transactivation assay; assay type: cell-based; conditions: COS-7; outline: as §5
T4 sequence (whole entry): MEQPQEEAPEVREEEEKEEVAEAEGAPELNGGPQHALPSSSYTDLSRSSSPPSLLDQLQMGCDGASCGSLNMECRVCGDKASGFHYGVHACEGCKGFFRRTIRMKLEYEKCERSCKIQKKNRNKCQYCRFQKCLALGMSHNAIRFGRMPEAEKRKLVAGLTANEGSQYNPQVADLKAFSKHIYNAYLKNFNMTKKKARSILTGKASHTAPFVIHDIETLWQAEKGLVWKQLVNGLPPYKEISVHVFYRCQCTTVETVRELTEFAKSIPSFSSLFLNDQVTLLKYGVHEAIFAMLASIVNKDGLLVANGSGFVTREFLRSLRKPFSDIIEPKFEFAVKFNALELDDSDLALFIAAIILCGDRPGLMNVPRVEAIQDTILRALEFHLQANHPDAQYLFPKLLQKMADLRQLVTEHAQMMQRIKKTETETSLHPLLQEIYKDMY

SMILES	Emax [1] [%]	EC50 [2] [nM]	other results
CN(CCOc1ccc(CC2SC(=O)NC2=O)cc1)c1ccccn1 (configuration not stated) [ROSIGLITAZONE]	–	–	Activity (Rattus norvegicus [3]): <200 mg/dL; Activity (Rattus norvegicus [4]): Dose-dependent effect; Activity (Rattus norvegicus [5]): Dose-dependent effect; Activity (Rattus norvegicus [6]): Non-toxic; Activity (Rattus norvegicus [7]): Active; Activity (Rattus norvegicus [8]): Toxic; Activity (Rattus norvegicus [9]): Active
COc1cc(O)c2c(c1C(=O)NCc1cccc3ccccc13)OC1=CC(O)=C(C(C)=O)C(=O)[C@]12C	47	180	–
CCc1ccc2ccccc2c1CNC(=O)c1c(OC)cc(O)c2c1OC1=CC(O)=C(C(C)=O)C(=O)[C@]12C	39	3.7	–
CCc1cc(F)c2ccccc2c1CNC(=O)c1c(OC)cc(O)c2c1OC1=CC(O)=C(C(C)=O)C(=O)[C@]12C [listing 1 of 2 here]	–	0.94	solubility [10]: 23 µg/mL (≈ 43.3 µM); EC50 [11]: 12 nM
CCc1cc(F)c2ccccc2c1CNC(=O)c1c(OC)cc(O)c2c1OC1=CC([O-])=C(C(C)=O)C(=O)[C@]12C.[K+]	–	–	Activity (Rattus norvegicus [3]): <200 mg/dL; Activity (Rattus norvegicus [12]): Toxic; half-life [13]: 4 h; solubility [10]: 910 µg/mL; Activity (Rattus norvegicus [14]): Non-toxic; Activity (Rattus norvegicus [15]): Toxic; clearance [16]: 6.98 mL/min/kg; Activity (Rattus norvegicus [17]): Non-toxic; bioavailability [18]: 58%
CCCc1ccc2ccccc2c1CNC(=O)c1c(OC)cc(O)c2c1OC1=CC(O)=C(C(C)=O)C(=O)[C@]12C	37	43	–
CCc1cc(F)c2ccccc2c1CNC(=O)c1c(OC)cc(O)c2c1OC1=CC(O)=C(C(C)=O)C(=O)[C@]12C [listing 2 of 2 here]	38	–	Activity (Rattus norvegicus [5]): Dose-dependent effect; Activity (Rattus norvegicus [19]): Active; Emax [20]: 64%; Activity [21]: inactive; Activity [22]: inactive; Activity (Rattus norvegicus [9]): Active

Continued, in another order:

Emax [1] [%]	EC50 [2] [nM]	SMILES	other results
50	4.8	COc1cc(O)c2c(c1C(=O)NCc1c(C)cc(F)c3ccccc13)OC1=CC(O)=C(C(C)=O)C(=O)[C@]12C	–
59	170	COc1cc(O)c2c(c1C(=O)NCc1c(C)ccc3c(Cl)cccc13)OC1=CC(O)=C(C(C)=O)C(=O)[C@]12C	–
47	28	COc1cc(O)c2c(c1C(=O)NCc1c(C)ccc3ccccc13)OC1=CC(O)=C(C(C)=O)C(=O)[C@]12C	–
44	4.9	COc1cc(O)c2c(c1C(=O)NCc1c(C)ccc3ccc(Cl)cc13)OC1=CC(O)=C(C(C)=O)C(=O)[C@]12C	–
40	65	COc1cc(O)c2c(c1C(=O)NCc1c(C)ccc3ccc(F)cc13)OC1=CC(O)=C(C(C)=O)C(=O)[C@]12C	–
28	27	COc1cc(O)c2c(c1C(=O)NCc1c(C)ccc3cc(F)ccc13)OC1=CC(O)=C(C(C)=O)C(=O)[C@]12C	–
57	22	COc1cc(O)c2c(c1C(=O)NCc1c(C)cc(Cl)c3ccccc13)OC1=CC(O)=C(C(C)=O)C(=O)[C@]12C	–
39	16	COc1cc(O)c2c(c1C(=O)NCc1c(C)ccc3c(F)cccc13)OC1=CC(O)=C(C(C)=O)C(=O)[C@]12C	–
22	59	CCCCc1ccc2ccccc2c1CNC(=O)c1c(OC)cc(O)c2c1OC1=CC(O)=C(C(C)=O)C(=O)[C@]12C	–
26	56	COc1cc(O)c2c(c1C(=O)NCc1c(C)ccc3cc(Cl)ccc13)OC1=CC(O)=C(C(C)=O)C(=O)[C@]12C	–
